According to publication PMC3240737 (Journal of medicinal chemistry, 2011):
Residues, ends and D or L forms follow the SMILES beside them.

How the values were obtained:
[1] = tested on: α-synuclein-induced toxicity in differentiated PC-12 cells; experiment: Inhibition of α-synuclein-induced toxicity, MTT assay; format: cell-based, rat; details: α-synuclein 15 μM, increasing Aβ(39–42) concentrations, 24 h, n ≥ 15
Outline: (§1)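 PC-12 cells differentiated with nerve growth factor (100 ng/mL, 48 h), then exposed for 24 h to the toxin with or without a range of test compound concentrations. Viability by MTT, scaled between medium and 1 μM staurosporine full kill (100% reduction). Controls were NaOH-matched vehicle and medium alone. Mean ± SEM of ≥3 independent experiments, 5 replicates per point.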

[2] = tested on: alamethicin-induced toxicity in differentiated PC-12 cells; experiment: Inhibition of alamethicin-induced toxicity, MTT assay; format: cell-based, rat; details: alamethicin 4 μM, increasing Aβ(39–42) concentrations, 24 h, n ≥ 15
Outline: as §1

[Y30]Aβ42 = [Y30]Aβ42 (Homo sapiens, UniProt P05067, A701Y/Y681F); experiment: Intrinsic Y fluorescence; format: binding; details: [Y30]Aβ42 5 μM, peptide 50 μM, pH 7.4, 22°C
[Y42]Aβ42 = [Y42]Aβ42 (Homo sapiens, UniProt P05067, A713Y/Y681F); experiment: Intrinsic Y fluorescence; format: binding; details: [Y42]Aβ42 5 μM, peptide 50 μM, pH 7.4, 22°C
[3] = tested on: Aβ42-induced toxicity in differentiated PC-12 cells; experiment: Inhibition of Aβ42-induced neurotoxicity, MTT assay; format: cell-based, rat; details: for Inhibition of Aβ42-induced neurotoxicity, single-dose screen: Aβ42 10 μM with 10-fold excess of derivative, 24 h, MTT, n ≥ 18
[4] = tested on: mouse primary hippocampal neurons; details: cited from earlier work
[Y20]Aβ42 = [Y20]Aβ42 (Homo sapiens, UniProt P05067, F691Y/Y681F); experiment: Intrinsic Y fluorescence; format: binding; details: [Y20]Aβ42 5 μM, peptide 50 μM, pH 7.4, 22°C
WT Aβ42 = WT Aβ42 (Homo sapiens, UniProt P05067); experiment: Intrinsic Y fluorescence; format: binding; details: peptide 50 μM, pH 7.4, 22°C
Outline: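 HFIP-treated peptide films were dissolved in 60 mM NaOH (10% of final volume) and diluted in 10 mM sodium phosphate, pH 7.4, to nominal Aβ42 5 μM ± test peptide 50 μM. Samples were spun at 5,000 g for 1 min, with concentrations verified by amino acid analysis. Ex 280 nm, em 290–400 nm, 22°C, ≥10 scans immediately. Buffer-subtracted, area integrated per micromole, normalized to Aβ42 alone; 4 experiments.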

[Y1]Aβ42 = [Y1]Aβ42 (Homo sapiens, UniProt P05067, D672Y/Y681F); experiment: Intrinsic Y fluorescence; format: binding; details: [Y1]Aβ42 5 μM, peptide 50 μM

## CC[C@H](C)[C@H](NC(=O)[C@@H](NC(=O)[C@@H](N)C(C)C)C(C)C)C(=O)N[C@@H](C)C(=O)O [Aβ(39–42)]
[1]
  Protection from α-synuclein-induced toxicity: only weak protection
[2]
  Protection from alamethicin-induced toxicity: only weak protection
[Y30]Aβ42
  Change of [Y30]Aβ42 fluorescence upon addition of peptide: did not change significantly
[Y42]Aβ42
  Change of [Y42]Aβ42 fluorescence upon addition of peptide: did not change significantly
[3]; Aβ42 10 μM, MTT and LDH
  Dose dependence of inhibition of Aβ42-induced toxicity: dose-dependent inhibition
[4]
  Rescue from Aβ42-induced inhibition of miniature excitatory postsynaptic current frequency: significantly rescued
[Y20]Aβ42
  Change of [Y20]Aβ42 fluorescence upon addition of peptide: did not change significantly
WT Aβ42; WT Aβ42 5 μM
  Change of WT Aβ42 fluorescence upon addition of peptide: did not change significantly

## CC[C@H](C)[C@H](NC(=O)[C@@H](NC(=O)[C@@H](N)C(C)C)C(C)C)C(=O)N[C@@H](C)C(N)=O [VVIA-NH2] (H-VVIA-NH2)
[Y30]Aβ42; mean ± SEM of 4 experiments
  Decrease of [Y30]Aβ42 fluorescence upon addition of peptide: 24 ± 3%
[3]
  Inhibition of Aβ42-induced neurotoxicity, single-dose screen: as active as Aβ(39–42)
[Y1]Aβ42
  Fold lower [Y1]Aβ42 fluorescence increase than with unmodified Aβ(39–42): 1.8 times

## Ac-AIVV
[3]
  Inhibition of Aβ42-induced neurotoxicity, single-dose screen: no inhibitory activity
[Y1]Aβ42; Fig. S3
  [Y1]Aβ42 fluorescence increase compared with Aβ(39–42): significantly lower

## Ac-VVIA
[3]
  Inhibition of Aβ42-induced neurotoxicity, single-dose screen: no inhibitory activity
WT Aβ42; Aβ42 5 μM, mean ± SEM of 4 experiments
  Decrease of Aβ42 fluorescence upon addition of peptide: 19 ± 3%

## VVAA
[3]
  Inhibition of Aβ42-induced neurotoxicity, single-dose screen: lost inhibitory activity
